Assay results taken from ChEMBL document CHEMBL3351639, “Fluorinated analogues of marsanidine, a highly α2-AR/imidazoline I1 binding site-selective hypotensive agent. Synthesis and biological activities” (Eur J Med Chem, 2014).
pKi: −log10 of the molar value.

Key:
Rattus norvegicus [1] = test: Hypertensive activity in anesthetized Wistar rat assessed as maximal increase in mean arterial blood pressure at 0.1 mg/kg, iv measured during 60 mins post dose; format: organism-based; design: dose 0.1 mg/kg, route intravenous; conditions: in vivo, 1 h
Summary of the method: (§1)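 Male Wistar rats (200–290 g) anaesthetized with thiopental 70 mg/kg i.p., maintained at 30 µg/kg/min; body temperature 36–37 °C. Carotid catheter recorded MAP and HR; jugular catheter for infusion. After 40 min of saline/thiopental infusion (1.2 ml/h), 0.1 mg/kg given as i.v. bolus (time 0). Signals sampled at 100 Hz. Maximal change from time 0 over 60 min, and its time, recorded. Saline vehicle control; n = 4–5.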

Rattus norvegicus [2] = test: Cardiovascular activity in anesthetized Wistar rat assessed as time required for maximal reduction in heart rate at 0.1 mg/kg, iv measured during 60 mins post dose; format: functional; summary of the method: as §1
Rattus norvegicus [3] = test: Hypotensive activity in anesthetized Wistar rat assessed as maximal reduction in mean arterial blood pressure at 0.1 mg/kg, iv measured during 60 mins post dose; format: functional; summary of the method: as §1
[4] = biological target: T1, Adrenergic receptor alpha-2 (Rattus norvegicus, UniProt P22086+P19328+P22909); test: Displacement of [3H]RX821002 from alpha2-adrenoceptor in Sprague-Dawley rat brain membranes after 45 mins by liquid scintillation counting; format: cell membranes, Membrane
T1 sequence (P22086 whole entry): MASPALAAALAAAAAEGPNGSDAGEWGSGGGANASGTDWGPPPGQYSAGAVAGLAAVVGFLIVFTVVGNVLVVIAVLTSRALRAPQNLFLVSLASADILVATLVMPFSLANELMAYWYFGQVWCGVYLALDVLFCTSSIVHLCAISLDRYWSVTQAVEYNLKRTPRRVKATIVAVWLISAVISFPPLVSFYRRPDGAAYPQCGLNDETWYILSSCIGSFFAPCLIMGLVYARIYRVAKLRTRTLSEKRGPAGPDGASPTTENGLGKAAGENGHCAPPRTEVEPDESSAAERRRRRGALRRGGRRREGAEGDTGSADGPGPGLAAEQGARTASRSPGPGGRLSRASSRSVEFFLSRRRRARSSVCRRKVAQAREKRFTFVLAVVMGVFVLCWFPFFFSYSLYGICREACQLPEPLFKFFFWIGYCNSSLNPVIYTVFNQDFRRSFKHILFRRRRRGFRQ
T1 sequence (P19328 whole entry): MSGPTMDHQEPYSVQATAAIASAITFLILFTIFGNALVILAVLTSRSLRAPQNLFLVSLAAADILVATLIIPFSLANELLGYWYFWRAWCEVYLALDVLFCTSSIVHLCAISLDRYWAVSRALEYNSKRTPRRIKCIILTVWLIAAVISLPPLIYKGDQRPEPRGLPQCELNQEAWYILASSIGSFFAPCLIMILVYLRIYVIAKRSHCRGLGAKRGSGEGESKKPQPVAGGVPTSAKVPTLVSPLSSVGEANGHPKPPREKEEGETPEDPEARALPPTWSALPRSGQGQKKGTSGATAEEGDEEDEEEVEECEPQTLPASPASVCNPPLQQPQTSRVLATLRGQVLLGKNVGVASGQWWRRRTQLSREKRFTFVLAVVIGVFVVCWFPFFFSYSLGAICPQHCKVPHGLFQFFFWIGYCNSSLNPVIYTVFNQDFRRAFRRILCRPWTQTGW
T1 sequence (P22909 whole entry): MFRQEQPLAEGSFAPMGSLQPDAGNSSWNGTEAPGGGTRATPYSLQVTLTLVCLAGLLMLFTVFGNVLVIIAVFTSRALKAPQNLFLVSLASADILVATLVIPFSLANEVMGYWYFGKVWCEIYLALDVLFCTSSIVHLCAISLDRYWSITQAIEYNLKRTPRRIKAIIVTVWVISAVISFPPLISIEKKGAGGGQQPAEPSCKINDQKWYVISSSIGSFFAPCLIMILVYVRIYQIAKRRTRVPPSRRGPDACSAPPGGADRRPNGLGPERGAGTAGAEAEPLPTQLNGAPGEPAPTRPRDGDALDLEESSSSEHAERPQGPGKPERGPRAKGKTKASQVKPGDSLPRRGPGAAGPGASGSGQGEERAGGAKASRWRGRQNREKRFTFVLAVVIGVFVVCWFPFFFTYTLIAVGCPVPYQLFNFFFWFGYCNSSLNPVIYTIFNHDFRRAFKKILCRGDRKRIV
Summary of the method: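 Crude P2 membranes from brains of male Sprague-Dawley rats (250–280 g), 0.2–0.3 mg protein. Radioligand 1 nM [3H]RX821002 (α2) or [3H]prazosin (α1); 11 concentrations of compound, 0.1 nM–100 µM. Non-specific binding: 10 µM rauwolscine (α2) or 10 µM phenylephrine (α1). Triplicate incubation, RT, 45 min. PEI-soaked glass-fibre filtration, then scintillation counting. Ki by Cheng-Prusoff; 3–4 experiments, or one for low-affinity compounds.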

[5] = biological target: T2, Alpha-2B adrenergic receptor (Homo sapiens, UniProt P18089); test: Displacement of [3H]RS-79948-197 from human alpha2B adrenoceptor expressed in CHO-K1 cells after 45 mins by liquid scintillation counting; format: cell-based
T2 sequence (P18089 whole entry): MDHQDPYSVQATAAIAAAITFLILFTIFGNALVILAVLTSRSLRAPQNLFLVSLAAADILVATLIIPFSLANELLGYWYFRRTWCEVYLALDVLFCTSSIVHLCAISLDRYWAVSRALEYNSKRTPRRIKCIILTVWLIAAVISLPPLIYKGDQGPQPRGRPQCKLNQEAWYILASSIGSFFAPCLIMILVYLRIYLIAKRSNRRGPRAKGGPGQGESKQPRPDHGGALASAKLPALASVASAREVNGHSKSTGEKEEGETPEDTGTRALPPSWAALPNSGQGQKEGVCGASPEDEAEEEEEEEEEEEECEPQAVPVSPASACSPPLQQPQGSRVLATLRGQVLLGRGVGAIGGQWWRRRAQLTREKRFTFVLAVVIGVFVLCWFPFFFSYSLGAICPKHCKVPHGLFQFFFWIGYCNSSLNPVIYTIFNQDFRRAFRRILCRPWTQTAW
Summary of the method: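 Membranes from CHO-K1 cells stably expressing each human α2-AR subtype (6–10 µg protein). Used 0.2 nM [3H]RS-79948-197 and 8 serial dilutions of competitor in 50 mM potassium phosphate, pH 7.4. Non-specific binding defined with 100 µM oxymetazoline. Filtration, then scintillation counting. Run in duplicate, at least 3 repeats. One-site nonlinear fit; IC50 converted to Ki by Cheng-Prusoff.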

Row | SMILES | Activity (Rattus norvegicus [1]) [mmHg] | Time (Rattus norvegicus [2]) [min] | Activity (Rattus norvegicus [3]) [mmHg] | Ki [4] [nM] | pKi [5]
1 | Fc1ccc2cnn(CC3=NCCN3)c2c1 | 23.6 | 5 | 12.7 | 29.73 | 
2 | Fc1ccc2c(cnn2N=C2NCCN2)c1 | 14.6 | 5 | 8.6 | 64.33 | 
3 | Fc1cccc2cnn(N=C3NCCN3)c12 | 21.1 | 10 | 59.4 | 30.97 | 6.80
4 | Fc1ccc2c(cnn2CC2=NCCN2)c1 | 0.8 | 38 | 7.2 | 32.17 | 
5 | Fc1ccc2cnn(N=C3NCCN3)c2c1 | 24.8 | 2 | 36 | 26.2 | 7.14
